# Test results as given in PMC2801054 (Analytical biochemistry, 2009).
# Legend:
# [1] = molecular target: T1, endometase (matrilysin 2, MMP-26) (Homo sapiens, UniProt Q9NRE1); assay: active-site titration, fluorogenic peptide hydrolysis, Morrison fit; format: biochemical; conditions: 50 mM HEPES pH 7.5, 0.2 M NaCl, 10 mM CaCl2, 0.01 % Brij-35, 25 °C, 20 min preincubation
# T1 sequence (Q9NRE1 90-261): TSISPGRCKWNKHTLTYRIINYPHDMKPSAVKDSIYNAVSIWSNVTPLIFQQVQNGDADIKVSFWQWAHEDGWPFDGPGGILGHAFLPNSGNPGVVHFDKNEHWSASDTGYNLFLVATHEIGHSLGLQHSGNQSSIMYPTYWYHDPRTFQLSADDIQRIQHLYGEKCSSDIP
# [2] = molecular target: T1, endometase (matrilysin 2, MMP-26); assay: fluorogenic peptide hydrolysis; format: biochemical
# Summary of the method: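 MMP-26 was refolded from urea-solubilized insoluble protein by dialysis and was partially auto-activated. Active enzyme concentration was set by GM6001 titration. Final conditions were 1 nM active enzyme, 1 μM Mca-PLGLDpa-AR-NH₂, and test compound at 0.001–9 mM in 50 mM HEPES pH 7.5, 0.2 M NaCl, 10 mM CaCl₂ at 25 °C. Fluorescence was read at ex 328/em 393 nm, with maximum signal set as 100% activity.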
IC50 [2] [µM],Compound,"active-site titration, fluorogenic peptide hydrolysis, Morrison fit [1]"
–,CNC(=O)[C@H](Cc1c[nH]c2ccccc12)NC(=O)[C@@H](CC(=O)NO)CC(C)C [GM6001],"Titration of active MMP-26 with GM6001, a potent and broad-spectrum MMP inhibitor"
79,CCCCCCCCCCCCCC[N+](C)(C)C [TTAB],–
110,CCCCCCCCCCCCOS(=O)(=O)O [SDS],–
